# Active and inactive are the calls of the source. The rule behind the calls is not given here.
# How the values were obtained:
# [1] = target: T1, 2-5A-dependent ribonuclease (Homo sapiens, UniProt Q05823); test: Activation of human recombinant Rnase L assessed as cleavage of FRET RNA probe
# T1 sequence (Q05823 whole entry): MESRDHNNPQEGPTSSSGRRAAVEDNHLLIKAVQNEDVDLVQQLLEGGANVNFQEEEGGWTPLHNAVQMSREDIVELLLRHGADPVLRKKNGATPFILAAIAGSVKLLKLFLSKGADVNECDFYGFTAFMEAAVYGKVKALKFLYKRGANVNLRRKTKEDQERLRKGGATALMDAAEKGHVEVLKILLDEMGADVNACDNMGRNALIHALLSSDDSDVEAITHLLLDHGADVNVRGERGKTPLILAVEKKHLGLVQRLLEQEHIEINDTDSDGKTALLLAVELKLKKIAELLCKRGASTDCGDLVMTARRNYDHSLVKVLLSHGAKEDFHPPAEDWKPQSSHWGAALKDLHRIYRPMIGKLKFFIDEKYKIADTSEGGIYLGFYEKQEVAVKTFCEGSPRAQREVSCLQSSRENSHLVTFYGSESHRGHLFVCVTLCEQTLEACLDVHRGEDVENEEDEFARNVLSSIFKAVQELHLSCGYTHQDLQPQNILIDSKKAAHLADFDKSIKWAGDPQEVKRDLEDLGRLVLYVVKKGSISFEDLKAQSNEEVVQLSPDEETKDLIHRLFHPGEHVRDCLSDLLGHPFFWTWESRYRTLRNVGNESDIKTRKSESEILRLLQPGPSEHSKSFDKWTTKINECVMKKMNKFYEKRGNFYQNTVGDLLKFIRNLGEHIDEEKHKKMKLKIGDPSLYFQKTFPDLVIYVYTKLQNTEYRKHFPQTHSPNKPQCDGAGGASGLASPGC
# Method in brief: (§1)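 Baculovirus-expressed, FPLC-purified recombinant human RNase L (25 nM) with 100 nM 36-nt 6-FAM/BHQ-1 FRET RNA probe (Km 75 nM) in cleavage buffer: 25 mM Tris·HCl pH 7.4, 100 mM KCl, 10 mM MgCl2, 50 μM ATP, 7 mM 2-mercaptoethanol. 22°C up to 2 h; fluorescence ex 485/em 535 nm. Compounds delivered from DMSO stocks; rescreened without RNase L to remove false positives.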
# [2] = target: T2, 2-5A-dependent ribonuclease (Homo sapiens) (UniProt Q05823); test: Activation of human recombinant RNase L assessed as cleavage of FRET RNA probe at 15 mins; method in brief: as §1
# T2 sequence (whole entry): T1 sequence (Q05823 whole entry)
# [3] = target: T2, 2-5A-dependent ribonuclease (Homo sapiens); test: Activation of human recombinant RNase L assessed as cleavage of p32-labelled RNA molecule at 25 uM after 30 mins
# [4] = target: T2, 2-5A-dependent ribonuclease (Homo sapiens); test: Induction of dimerization of human RNaseL at 0.06 to 0.25 uM assessed by Western blotting
# Method in brief: (§2)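 RNase L incubated with 2-5A or activator, with or without the cross-linker dimethyl suberimidate. Oligomeric state (monomer vs dimer) read by SDS/PAGE and Western blot probed with anti-RNase L monoclonal antibody.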
# [5] = Cytotoxicity against mouse fibroblast assessed as reduction of cell viability upto 50 uM; assay type: cell-based
# Method in brief: (§3)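 SV40-transformed mouse embryonic fibroblasts or HeLa S cells (10^4/well) treated with compound up to 50 μM for 24 h. MTS reagent added for 3 h at 37°C; absorbance read at 490 nm. Triplicate, with SDs.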
# Respirovirus muris = test: Antiviral activity against sendai virus in HeLaS cell assessed as suppression of infection; assay type: functional, organism-based
# Method in brief: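 HeLa S cells infected with Sendai virus (Cantell), 20 HA units/ml, in serum-free medium for 90 min. Cells washed and given complete medium with compound doses. Supernatant collected at 24 h; viral genomic RNA quantified by real-time RT-PCR; triplicate.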
# [6] = target: T2, 2-5A-dependent ribonuclease (Homo sapiens); test: Activation of human recombinant RNaseL at 40 uM assessed as cleavage of FRET RNA probe; method in brief: as §1
# [7] = system: Encephalomyocarditis virus; test: Antiviral activity against encephalomyocarditis virus in wild type mouse fibroblasts assessed as reduction in viral growth; assay type: functional
# Method in brief: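 SV40 T antigen-transformed wild-type mouse embryonic fibroblasts were grown in RPMI 1640 with 10% FBS and seeded at 2.5 × 10⁵ cells/well. After 1 h, cells were infected with EMCV strain K (MOI 0.5) in serum-free medium for 1 h, washed with PBS, then fed complete medium containing varied compound amounts. At 12 h, titres were measured by plaque assay on L929 cells, in triplicate.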
# [8] = target: T1, 2-5A-dependent ribonuclease; test: Displacement of 5'-phosphorylated, 2',5'-oligoadenylate from human recombinant RNase L assessed as decrease in resonance by surface plasma resonance
# Method in brief: (§4)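 Biotinylated 2-5A immobilized on streptavidin biosensor chips; 10 nM RNase L with varying activator concentrations passed over the chip. Response units recorded over time, and maximum response at equilibrium (Rmax) fitted against concentration by global fit.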
# HeLaS = test: Cytotoxicity against of human HeLaS cells assessed as reduction of cell viability upto 50 uM; assay type: functional, cell-based; method in brief: as §3
# [9] = target: T2, 2-5A-dependent ribonuclease (Homo sapiens); test: Induction of dimerization of human RNaseL at 3 to 12 uM assessed by Western blotting; method in brief: as §2
# [10] = target: T1, 2-5A-dependent ribonuclease; test: Binding affinity to human recombinant RNase L; method in brief: as §4
# Human respirovirus 3 [11] = test: Antiviral activity against human parainfluenza virus3 in HeLaM cells expressing RNaseL R667A mutant […]; assay type: functional
# Method in brief: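 HeLa M cells expressing R667A RNase L cDNA were grown in DMEM with 10% FBS. They were infected with HPIV3/GFP (MOI 1.0) in serum-free medium for 90 min, washed with PBS, then given complete medium with varied compound amounts. At 24 h, virus was harvested by two freeze–thaw cycles and titred by plaque assay on CV1 cells, in triplicate.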
# XMRV = test: Antiviral activity against human retrovirus XMRV in human DU145 cells assessed as suppression of infection; assay type: functional, cell-based; settings: Xenotropic MuLV-related virus; DU-145
# Method in brief: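 DU145 cells infected with XMRV for 3 h in FBS-free RPMI 1640 containing 8 μg/ml polybrene, then washed. Treated in triplicate with compound in fresh complete RPMI for 2 d. Reverse transcriptase activity measured in supernatants.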
# Human respirovirus 3 [12] = test: Antiviral activity against human parainfluenza virus3 in HeLaS cells expressing wild type RNaseL after 24 hrs by GFP reporter assay; assay type: functional
# Method in brief: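 HeLa S cells, with endogenous wild-type RNase L, were infected with HPIV3/GFP at MOI 1.0. After 90 min, medium was removed and cells were washed twice with PBS. Cells were then incubated in complete medium without compound or with 10, 50 or 100 μM compound. GFP fluorescence was imaged by fluorescence microscopy at 24 h post-infection.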
# Human respirovirus 3 [13] = test: Antiviral activity against human parainfluenza virus3 in HeLaM cells expressing wild type RNaseL by plaque assay
compound,measurement,setting,value
CCCCOC(=O)c1ccc(NC(=S)NC(NC(=O)CC)C(Cl)(Cl)Cl)cc1 (stereo not drawn),EC50,[1],90 µM
COc1ccc(Cl)cc1NC(=O)c1cc2c(C)nn(-c3ccccc3)c2s1,EC50,[1],48 µM
Nc1ncnc2c1ncn2[C@@H]1O[C@H](COP(=O)(O)O[C@@H]2[C@H](O)[C@@H](COP(=O)(O)O[C@@H]3[C@H](O)[C@@H](COP(=O)(O)OP(=O)(O)OP(=O)(O)O)O[C@H]3n3cnc4c(N)ncnc43)O[C@H]2n2cnc3c(N)ncnc32)[C@@H](O)[C@H]1O,Activity,[2],Active
same,Activity,[3],Active
same,Activity,[4],Active
CCCCOC(=O)c1ccc(NC(=S)NC(NC(C)=O)C(Cl)(Cl)Cl)cc1 (stereo not drawn),EC50,[1],99 µM
CC(=O)c1ccc(NC(=S)NC(NC(=O)Cc2ccccc2)C(Cl)(Cl)Cl)cc1 (stereo not drawn),EC50,[1],79 µM
Cc1c(Cl)cccc1NC1=NC(=O)/C(=C/c2ccc([N+](=O)[O-])cc2)S1,EC50,[1],50 µM
CCOC(=O)C1=C(Nc2ccc(Cl)cc2)S/C(=C\c2cccc(O)c2)C1=O,EC50,[1],49 µM
CCOC(=O)C1=C(Nc2ccccc2)S/C(=C\c2cccc(O)c2)C1=O,Activity,[5],Not Active
same,Activity,Respirovirus muris,Active
same,Activity,[3],Active
same,Activity,[6],Active
same,Activity,[7],7
same,Kd,[8],18 µM
same,Activity,HeLaS,inactive
same,Activity,[4],Active
same,EC50,[1],26 µM
same,Activity,[9],Active
O=c1[nH]c(-c2ccc(O)cc2)nc2sc3c(c12)CCCC3,EC50,[1],26 µM
O=c1[nH]c(-c2cccc([N+](=O)[O-])c2)nc2sc3c(c12)CCCC3,EC50,[1],22 µM
Nc1ncnc2c1ncn2[C@@H]1O[C@H](CO[P@](=O)(O)O[C@@H]2[C@H](O)[C@@H](CO[P@](=O)(O)O[C@@H]3[C@H](O)[C@@H](CO[P@](=O)(O)O[P@@](=O)(O)OP(=O)(O)O)O[C@H]3n3cnc4c(N)ncnc43)O[C@H]2n2cnc3c(N)ncnc32)[C@@H](O)[C@H]1O,Kd,[10],0.04 nM
same,Kd,[8],0.00022 µM
same,EC50,[1],0.0005 µM
Cc1ccc(NC2=NC(=O)/C(=C/c3cccc(O)c3)S2)c(Cl)c1,EC50,[1],49 µM
O=c1[nH]c(-c2cccc(O)c2)nc2sc3c(c12)CCCC3,Activity,[5],Not Active
same,Activity,Human respirovirus 3 [11],<2
same,Activity,Respirovirus muris,Active
same,Activity,[3],Active
same,Activity,[6],Active
same,Activity,[7],7
same,Activity,XMRV,Active
same,Kd,[8],12 µM
same,Activity,HeLaS,inactive
same,EC50,[1],22 µM
same,Activity,Human respirovirus 3 [12],5
same,Activity,Human respirovirus 3 [13],Active
same,Activity,[9],Active

# — ChEMBL document CHEMBL1142230, “Small-molecule activators of RNase L with broad-spectrum antiviral activity” (Proc Natl Acad Sci U S A, 2007)
